High-throughput results as filed in PubChem BioAssay.
This is one part of a sample in which hits are shown more often than they occur.
TRPML3 agonist: human TRPML3 channel agonists, primary screen, cell-based, HEK293 TRPML3-YFP, Fluo-8 calcium fluorescence, 3 µM. activation, % at 3 µM. 100% = the carbachol control signal. Mucolipin-3 (Homo sapiens), Q8TDD5. 220,000 tested, 0.29% active;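 active = activation above its plate's cutoff, the mean activation of the plate's test wells plus 3 SD, cut at about 12% in these data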
Target sequence (Q8TDD5 whole entry, looked up): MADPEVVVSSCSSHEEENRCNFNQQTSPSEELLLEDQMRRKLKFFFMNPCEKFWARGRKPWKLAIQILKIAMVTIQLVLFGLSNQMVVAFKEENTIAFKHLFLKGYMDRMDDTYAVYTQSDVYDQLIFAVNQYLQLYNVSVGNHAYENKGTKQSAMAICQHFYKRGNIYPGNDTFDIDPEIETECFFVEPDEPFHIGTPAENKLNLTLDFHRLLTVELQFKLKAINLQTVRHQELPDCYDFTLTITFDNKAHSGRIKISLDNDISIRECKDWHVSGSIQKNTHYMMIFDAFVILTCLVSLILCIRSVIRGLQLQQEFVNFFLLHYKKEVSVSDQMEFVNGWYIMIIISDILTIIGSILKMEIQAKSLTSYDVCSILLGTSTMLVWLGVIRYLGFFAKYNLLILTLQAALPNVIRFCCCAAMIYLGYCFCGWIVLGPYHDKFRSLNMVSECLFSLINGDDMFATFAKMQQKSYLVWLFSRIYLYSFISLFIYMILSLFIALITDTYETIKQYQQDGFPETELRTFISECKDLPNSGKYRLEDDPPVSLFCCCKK
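Test system: HEK293 cells stably carrying human TRPML3-YFP; Doses: single dose, 3 µM final nominal compound, 0.3% DMSO final; Schedule: dye loading 1 h 37 °C then 30 min ambient, 125 s read; Technique: Fluo-8 calcium fluorescence; Benchmarks: high control carbachol 87 µM, low control DMSO.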
ABCG2 inh: ABCG2 efflux pump inhibitors, primary screen, multiplex with ABCB1, IgMXP3 cells, flow cytometry; Broad substrate specificity ATP-binding cassette transporter ABCG2 (Homo sapiens), Q9UNQ0; JC-1 efflux; inhibition, % at 6.6 µM; 190,000 tested, 0.1% active; AID 1325, 2008;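 active = inhibition above 80%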
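Test system: ABCG2 IgMXP3 and barcoded ABCB1 CCRF-Adr cell mix; Schedule: cells with compound and JC-1, 10 min at 25 °C, rotating, no wash; Technique: flow cytometry of retained JC-1 fluorescence; Measure: % inhibition of efflux relative to nicardipine and DMSO; Controls: nicardipine high and DMSO low controls.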
TRPN1 ag: zebrafish TRPN1 channel agonists, primary screen, cell-based, HEK293, calcium fluorescence; HEK293 zebrafish TRPN1-YFP, Fluo-8 calcium fluorescence; 100% = response to 87 µM carbachol; activation, % at 3 µM; 220,000 tested, 0.18% active; AID 1424, 2008;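 active = activation above its plate's cutoff, the mean activation of test wells on that plate plus 3 SD, cut at about 19% in these data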
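Material: zebrafish TRPN1-YFP in HEK293 cells; Doses: single test compound dose, 3 µM nominal, 0.3% DMSO; Timing: dye loading 1 h at 37 °C, then 30 min room temperature; Technique: intracellular calcium fluorescence with Fluo-8; Benchmarks: high carbachol 87 µM, low DMSO alone.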
ROMK mod: ROMK potassium channel modulators, primary screen, cell-based, thallium flux, MLSMR library; ATP-sensitive inward rectifier potassium channel 1 (Homo sapiens), P48048; Tet-inducible ROMK, thallium flux fluorescence; actives lie on both sides; B-score at 10 µM; 130,000 tested, 2% active; AID 1918, 2009;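 active = signal ratio slope over the read window, or its plate-corrected B-score, at least 3 SD from the plate mean, either direction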;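 also: B-score of the F/F0 ratio slope over 7 to 12 s after thallium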
ABCB1 block: ABCB1 efflux pump inhibitors, primary screen, cell-based, multiplex, flow cytometry, ABCG2 counter-screen; ATP-dependent translocase ABCB1 (Homo sapiens), P08183; CCRF-Adr cells, JC-1 efflux; inhibition, % at 6.6 µM; 190,000 tested, 0.067% active; AID 1326, 2008; in the data active = inhibition above about 40%;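 also: higher value means more JC-1 retained so stronger ABCB1 efflux block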
Calb biofilm kill: clotrimazole potentiators killing C. albicans biofilm, primary screen, 4-compound mixtures. C. albicans biofilm persisters + clotrimazole, fluorescence viability; primary screen in compound mixtures of four per well. inhibition, % at 7.6 µM. 120,000 tested, 0.02% active;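 active = inhibition above 30.3% in the primary screen of four-compound pools, then above 30% when the compound was retested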;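 also: compounds exposed to preformed 24 h biofilms for 48 h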
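Assay system: C. albicans biofilms / Medium: RPMI/MOPS medium, pH 7.0 / Schedule: biofilm formation 24 h, compound exposure 48 h, 37 °C / Measured by: Alamar Blue fluorescence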
Numbers stand for hits; . = inactive; / = no result shown.

SMILES | TRPML3 agonist | ABCG2 inh | TRPN1 ag | ROMK mod | ABCB1 block | Calb biofilm kill
CCNc1c2c3c(cccc3n(C)c1=O)C(=O)c1ccccc1-2 | 88 | . | 195 | / | . | /
CC(=O)Nc1sc(N/N=C/c2ccc(O)cc2)nc1-c1ccc(C)cc1 | . | / | . | / | / | .
COc1cc(C2C(C#N)=C(C)NC3=C2C(=O)c2ccccc23)cc(OC)c1OC (centres undefined) | . | . | . | 3.2 | . | /
CCOC(=O)C1CCCN(Cc2c(C(=O)N3CCCCC3)nc3c(C)cccn23)C1 (centres undefined) | . | . | . | . | . | .
CC(C)c1ccc(/C=N/n2cnnc2)cc1 | . | / | . | . | / | .
CCc1ccc(S(=O)(=O)/N=C2/C=C(Sc3ncn[nH]3)C(=O)c3ccccc32)cc1 | . | . | . | -7.8 | . | .
Cc1cccnc1CCNC(=O)CC1C(=O)NCCN1CC1CCCCC1 (centres undefined) | . | . | . | . | . | .
Cc1ccc(SCC(=O)Nc2cc([N+](=O)[O-])ccc2O)cc1 | 19 | . | 24 | . | . | .
CC(=O)Oc1c(C)cc(Cl)cc1C(=O)Nc1ccc([N+](=O)[O-])cc1Cl | . | . | 26 | . | . | .
CCN1CCN(CCNC(=O)c2cn(Cc3ccccc3F)nn2)CC1 | . | . | 28 | / | . | /
Fc1cnc(N2CCOCC2)nc1N1CCc2ccccc21 | . | . | . | -2.8 | . | /
CCOC(=O)C1(CC2CC2)CCN(Cc2ccc3cccc(F)c3n2)CC1 | . | . | . | . | . | .
CC(C)C1Cc2c(sc3[nH]c(=S)n(Cc4ccccc4)c(=O)c23)CO1 (centres undefined) | . | . | . | 9.3 | . | /
CC(C)CNC(=O)[C@H](Cc1ccccc1)NC(=O)c1ccco1 | . | . | . | 3.2 | . | /
O=[N+]([O-])c1ccc(Oc2ccc(S(=O)(=O)Nc3ccccc3)cc2)cc1 | . | . | 21 | / | . | .
CC1(C)C2C(Cl)(Cl)C2(C)c2ccccc2N1C=O (centres undefined) | . | / | . | / | / | .
O=C(C1CCOCC1)N1CCC(CO)(CCc2ccccc2)CC1 | . | . | . | / | . | .
CCc1cc2c(=O)n(CCC(C)C)c(=S)[nH]c2s1 | . | . | . | 9.7 | . | .
Cc1ccc(C)c(C(=O)N(Cc2nc(-c3ccc(Cl)cc3)no2)C(C)C)c1 | 28 | . | . | / | . | /
O=C(CN1CC[n+]2c(-c3cccs3)csc21)c1ccc(-c2ccccc2)cc1 | . | . | . | -5.6 | . | .
O=C(NCc1ccc(Cl)cc1)c1n[nH]c([N+](=O)[O-])c1Cl | . | . | . | . | . | .
COc1cc(OC)cc(-c2nnc(Nc3nc4c(F)cccc4s3)o2)c1 | . | . | . | . | . | /
COc1cccc2c1OC1(C)CC2NC(=O)N1c1cccc(C(=O)N2CCN(c3ccccc3)CC2)c1 (centres undefined) | . | . | . | . | . | .
Cn1cnnc1SCC(=O)N/N=C/c1ccc(OCC(N)=O)cc1 | . | / | . | . | / | .
CCOC(=O)c1c(NC(=O)CSc2ncnc3ccccc23)sc(C(C)=O)c1C | . | . | . | . | 42 | .
SMILES | TRPML3 agonist | ABCG2 inh | TRPN1 ag | ROMK mod | ABCB1 block | Calb biofilm kill
Cn1c(=O)n(C)c2cc(S(=O)(=O)Nc3cc(Cl)ccc3O)ccc21 | . | . | . | . | . | .
Fc1cccc2sc(Nc3nnc(-c4ccccc4)o3)nc12 | . | . | . | 7 | . | /
CC(C)NS(=O)(=O)c1ccc(NC(=O)C(C)Oc2ccc(C(=O)c3ccccc3)cc2)cc1 (centres undefined) | 21 | . | 50 | / | . | .
Cc1ccc(NS(=O)(=O)c2cc(NC(=O)c3ccc4c(c3)NC(=O)CS4)ccc2Cl)c(C)c1 | . | . | . | . | . | .
CCN1C(=O)c2cccc3c(S(=O)(=O)NCC4CCCO4)ccc1c23 (centres undefined) | . | / | . | / | / | .
Cc1cc(/C=C2\NC(=S)N(C)C2=O)ccc1N1CCCC1 | 12 | . | 32 | . | . | .
CCN1CCN(C(=O)CCCCCn2c(=O)[nH]c3cc(C(=O)OC)ccc3c2=O)CC1 | . | . | . | / | . | /
COc1ccc(NC(=O)/C(C#N)=C\c2ccc(N3CCOCC3)o2)cc1 | 40 | . | 49 | / | . | .
CN=C1CC(SC)=C1c1ccc(C)cc1 | . | . | . | -2.9 | . | .
COc1cc(OC)c2ccc(=O)oc2c1C(CC(=O)N1CCOCC1)c1ccc(N(C)C)cc1 (centres undefined) | / | / | / | / | / | .
CC(=O)c1ccc(N2CCN(C(=O)C3CCCN(S(=O)(=O)c4c(C)[nH]c(=O)[nH]c4=O)C3)CC2)cc1 (centres undefined) | . | . | . | . | . | .
O=C(CN1CCCCC1)Nc1ccccc1Oc1ccccc1 | . | / | . | / | / | .
Cc1cc(/C=C2\SC(=S)NC2=O)c(C)n1-c1ccc(O)cc1 | . | / | . | -4.4 | / | .
COc1ccc(N2CCN(C(=S)NC(=O)c3cccs3)CC2)c([N+](=O)[O-])c1 | . | . | . | 3.4 | . | .
CC(=O)c1ccc(-n2nnnc2SCC(=O)Nc2sc(C)c(C)c2C#N)cc1 | . | . | . | . | . | .
Cc1cccc(C(=O)NC(=S)NNC(=O)c2ccc(Cl)cc2)c1 | 44 | . | 102 | 5.3 | . | .
Cc1[nH]n(-c2ccccc2)c(=O)c1N=Nc1nccs1 | . | . | . | 13 | . | /
Cc1nc2ccc(NC(=O)c3cncc(Br)c3)cc2s1 | . | / | . | / | / | .
COc1ccc(C/C(C)=N/NS(=O)(=O)c2ccc(Br)cc2)cc1 | . | . | . | . | . | .
O=S(=O)(c1ccc(F)cc1)N1CCN(Cc2ccccn2)CC1 | . | . | . | . | . | .
O=C1/C(=C/c2ccncc2)CCC/C1=C\c1ccncc1 | . | . | . | -3.3 | . | .
CCC(C(=O)Nc1ccccc1)c1ccccc1 (centres undefined) | . | 173 | . | . | / | .
CN(C)/C=C(/C(=O)c1ccc(Cl)cc1Cl)S(=O)(=O)c1ccc(Cl)cc1 | . | . | . | / | . | /
Cc1ccc(NC(=O)C2CCCN2S(=O)(=O)c2ccc3c(c2)n(C)c(=O)c(=O)n3C)c(C)c1 (centres undefined) | . | / | . | . | / | .
COC(CNC(=O)c1ccc2c3c(onc13)-c1ccccc1C2=O)OC | 18 | / | 27 | / | / | .
O=C(O)CCCCCCCCCCP(=O)(c1ccccc1)c1ccccc1 | . | / | . | . | / | .
COC(CNC(=O)c1cccnc1)OC | . | . | . | . | . | .
CCN1CCN(C(c2ccccc2F)c2nnnn2Cc2ccc3c(c2)OCO3)CC1 (centres undefined) | . | . | . | -2.2 | . | /
CCN1CCN(C(c2ccc(F)cc2)c2nnnn2Cc2ccc3c(c2)OCO3)CC1 (centres undefined) | . | . | . | . | . | .
Cc1ccc(CNc2oc(-c3cccs3)nc2C#N)cc1 | . | . | . | . | . | /
